Apaf-1 inh: inhibitors of human Apaf-1 apoptosome, primary screen, biochemical, DEVD-Rh110 fluorescence, uHTS. Apoptotic protease-activating factor 1 (Homo sapiens), O14727. reconstituted apoptosome caspase-3 activity. inhibition, % at 20 µM. 0.71% of 330,000 active. AID 489030, 2010; active = inhibition of at least 40% at 20 µM;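 also: plate controls were DMSO wells for no effect and DEVD-CHO caspase inhibitor wells for full effect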
Target sequence (O14727 whole entry, looked up): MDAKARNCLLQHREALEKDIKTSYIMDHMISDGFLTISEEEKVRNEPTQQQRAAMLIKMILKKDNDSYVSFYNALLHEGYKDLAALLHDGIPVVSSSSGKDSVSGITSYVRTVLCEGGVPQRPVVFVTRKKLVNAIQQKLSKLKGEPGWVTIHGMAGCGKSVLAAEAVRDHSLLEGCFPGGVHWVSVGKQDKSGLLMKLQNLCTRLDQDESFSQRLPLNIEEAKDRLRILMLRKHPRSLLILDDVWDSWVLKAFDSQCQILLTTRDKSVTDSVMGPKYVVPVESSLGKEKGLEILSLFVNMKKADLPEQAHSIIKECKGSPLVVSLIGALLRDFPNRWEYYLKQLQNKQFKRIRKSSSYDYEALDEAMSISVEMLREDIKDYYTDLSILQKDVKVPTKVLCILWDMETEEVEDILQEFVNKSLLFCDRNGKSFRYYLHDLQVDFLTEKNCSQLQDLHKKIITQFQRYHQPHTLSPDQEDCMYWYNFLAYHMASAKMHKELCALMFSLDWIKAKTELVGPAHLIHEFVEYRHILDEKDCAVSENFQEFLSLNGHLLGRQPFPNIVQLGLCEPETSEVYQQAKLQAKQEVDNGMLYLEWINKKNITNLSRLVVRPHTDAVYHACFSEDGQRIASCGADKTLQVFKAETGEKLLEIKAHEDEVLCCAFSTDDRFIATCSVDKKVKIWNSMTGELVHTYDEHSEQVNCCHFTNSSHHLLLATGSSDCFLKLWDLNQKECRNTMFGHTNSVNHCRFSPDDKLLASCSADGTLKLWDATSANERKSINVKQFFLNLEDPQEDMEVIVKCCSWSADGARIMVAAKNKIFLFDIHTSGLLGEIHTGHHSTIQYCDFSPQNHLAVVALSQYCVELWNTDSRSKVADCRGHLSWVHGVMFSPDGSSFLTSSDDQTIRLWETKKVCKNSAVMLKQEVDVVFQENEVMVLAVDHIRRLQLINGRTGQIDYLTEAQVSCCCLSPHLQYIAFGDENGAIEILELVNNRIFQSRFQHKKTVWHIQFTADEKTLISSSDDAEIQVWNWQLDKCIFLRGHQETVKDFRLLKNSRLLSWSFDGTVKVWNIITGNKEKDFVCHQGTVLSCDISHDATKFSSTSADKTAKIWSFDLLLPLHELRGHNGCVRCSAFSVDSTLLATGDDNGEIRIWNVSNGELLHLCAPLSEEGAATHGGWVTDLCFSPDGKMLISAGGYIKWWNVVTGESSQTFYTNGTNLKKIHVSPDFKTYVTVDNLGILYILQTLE
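detection = Rh110 fluorescence intensity | test system = biochemical Apaf-1 apoptosome reconstitution | also added = cytochrome c and DEVD-Rh110 substrate | schedule = 30 min plus 50 min, RT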
XBP1 UPR activ: activators of adaptive XBP1 UPR arm, primary screen, cell-based, CHO-XBP1 luciferase reporter, luminescence, uHTS | 0.33% of 330,000 active | AID 463104, 2010 | IRE1-XBP1 UPR activation; percent of tunicamycin response, DMSO as zero | activation, % at 20 µM;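 active = versus positive control, 20 µM dose yields 30% or more activation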;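 also: 100% = tunicamycin at 10 µg/mL and 0% = DMSO only wells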
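Material – CHO cell line with stable XBP1 luciferase reporter · Buffer or medium – F12 plus 10% FBS · Compound – single point, 20 µM final compound, 1% DMSO · Schedule – 16-18 h cell attachment at 37 °C, then 6 h compound exposure · Signal – Steady-Glo luminescence read · Benchmarks – high control tunicamycin 10 µg/mL final, low control DMSO vehicle only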
UPR CHOP act: activators of apoptotic CHOP UPR arm, primary screen, cell-based, CHO-CHOP luciferase reporter, luminescence, uHTS. UPR activation; percent of tunicamycin response over DMSO baseline. activation, % at 10 µM. 0.34% of 330,000 active. AID 449763, 2010;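 active = at 10 µM dose, activation of 40% or more, normalized to positive control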;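 also: 100% = tunicamycin at 10 µg/mL and 0% = DMSO alone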
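Assay system: CHO-CHOP cells, stable luciferase reporter of PERK-eIF2a-CHOP signalling / Buffer or medium: F12 plus 10% serum / Compound dosing: one dose, 10 µM in 0.5% DMSO / Times: 6 h compound treatment, 37 °C / Technique: luciferase luminescence / Read-out: % reporter activation, DMSO baseline versus tunicamycin full activation / Benchmarks: tunicamycin and DMSO controls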
Mdm2 MdmX PPI: inhibitors of human Mdm2-MdmX association, primary screen, cell-based, luminescence, split luciferase, SaOS-2, uHTS; SaOS-2 split-luciferase Mdm2/MdmX complementation; Protein Mdm4 (Homo sapiens) + E3 ubiquitin-protein ligase Mdm2 (Homo sapiens), …; 3% of 330,000 active; inhibition, % at 8 µM; AID 485346, 2010;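 active = inhibition of at least 50% at 8 µM in the primary screen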
UBC13 inh: UBC13 polyubiquitin chain formation inhibitors, primary screen, biochemical, TR-FRET, uHTS | Ubiquitin-conjugating enzyme E2 N (Homo sapiens), P61088 | 0.47% of 330,000 active | inhibition, % at 20 µM; in the data active = inhibition above about 45%, passing the limit was not always enough
Mdm2 MdmX conf: Mdm2-MdmX complex disruptors, retested hits, confirmation, luminescence, single concentration; inhibition, % at 8 µM; 55% of 10,000 active; shares compounds with Mdm2 MdmX PPI; AID 489028, 2010; Mdm2-MdmX binding, luminescent assay; in the data active = inhibition above about 40%
Full FLuc ctr: full-length luciferase signal inhibition, confirmation, counter-screen for Mdm2/MdmX interaction inhibitor project, cell-based, single concentration, SaOS-2; inhibition, % at 8 µM; 77% of 6,200 active; shares compounds with Mdm2 MdmX PPI; AID 504607, 2011; SaOS-2 full-length luciferase counterscreen, luminescence;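 active = mean inhibition at 8 µM reaching about 37%, which flags the compound as non-specific, limit read from the data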;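 also: p53-null SaOS-2 cells with luciferase driven by a doxycycline-inducible promoter; compound on cells about two nights before reading with doxycycline added after day one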
Active calls of the source: *; x = no result shown. Most compounds without a hit are left out; they make up all but 4.1% or so of the library.

SMILES | Apaf-1 inh | XBP1 UPR activ | UPR CHOP act | Mdm2 MdmX PPI | UBC13 inh | Mdm2 MdmX conf | Full FLuc ctr
CCOc1ccccc1N1CCN(C(=O)c2cc(-c3cccnc3)nc3c(Cl)cccc23)CC1 | 24.5 | -2.9 | 7.2 | 87.8* | -2.4 | 82.8* | 52.5*
Cc1ccc(-n2nc3ccc(NC(=S)NC(=O)/C=C/c4ccco4)cc3n2)cc1 | 9.2 | 1.1 | 2.1 | -108.8 | -61.8 | x | x
Cc1cc(NC(=O)c2sccc2C)n(-c2nc3ccccc3[nH]2)n1 | 14.0 | 12.7 | -1.1 | 58.7* | -22.0 | 25.6 | x
O=C1c2cc(Br)ccc2N(Cc2ccc(Br)cc2)S(=O)(=O)C1c1cc(Cl)c(Cl)cc1[N+](=O)[O-] (stereo unspecified) | 23.4 | 1.0 | 1.3 | 30.6 | -36.0 | x | x
Cc1cc(C)cc(NC(=O)CCc2c(C)nn(-c3ccc(N4CCOCC4)nn3)c2C)c1 | -4.4 | -3.1 | 3.4 | -4.4 | -0.3 | x | x
COC(=O)c1cccc(Oc2cccc(Cl)n2)c1 | -1.4 | -0.7 | -0.1 | 23.5 | 1.6 | x | x
COc1ccc(C2C3=C(Nc4ncnn42)c2ccccc2CCC3)cc1 (stereo unspecified) | -10.8 | -0.9 | -0.5 | 13.0 | 3.4 | x | x
O=C1/C(=C\c2cccc(O)c2O)SC(=S)N1Cc1ccccc1 | 6.7 | 4.8 | 15.1 | 72.0* | -47.8 | 57.2* | 34.2
COc1cc(OC)cc(C(=O)Nc2nc(-c3ccccc3)c(-c3ccccc3)o2)c1 | 4.7 | -0.1 | -0.1 | 56.0* | -15.9 | 35.6 | x
O=C(Nc1ccc(Oc2ccc(NC(=O)Nc3ccc([N+](=O)[O-])cc3)cc2)cc1)Nc1ccc([N+](=O)[O-])cc1 | 11.9 | 11.1 | 6.7 | 95.2* | -32.1 | 66.4* | 76.0*
CSc1nc(N)nc(SCC(=O)Nc2ccc(Cl)cc2)c1C#N | 19.3 | -0.2 | -2.5 | -46.4 | 11.8 | x | x
Cc1ccc(/C=C/C(=O)c2ccccc2O)cc1 | 9.5 | 12.8 | 7.1 | 3.6 | 5.0 | x | x
O=C(c1cccc(S(=O)(=O)N2CCOCC2)c1)N(Cc1nnc(-c2ccccc2Cl)o1)C1CC1 | 1.0 | -2.8 | 0.2 | -3.8 | -5.2 | x | x
CC(=O)Nc1cccc(NC(=O)c2ccc(C(=O)Nc3cccc(NC(C)=O)c3)nc2)c1 | -1.5 | 1.1 | -2.1 | -12.5 | -9.1 | x | x
CCn1cc(C(=O)NCCCN2CCCC(C)C2)c(=O)c2cc(S(=O)(=O)N3CCc4ccccc4C3)ccc21 (stereo unspecified) | 9.2 | -3.5 | 0.8 | 82.5* | 22.7 | 32.8 | x
C[C@H](CO)N1C[C@H](C)[C@@H](CN(C)Cc2ccncc2)Oc2c(cccc2N(C)C)C1=O | -6.3 | -1.0 | -0.7 | 7.9 | 11.2 | x | x
COc1ccc(CNC(=O)COC(=O)[C@@H]2CCCN2C(=O)c2cccs2)cc1 | 4.1 | 0.8 | -0.1 | -1.5 | -10.8 | x | x
COc1ccc(/C(C)=N/OCC(=O)N=Nc2c(O)[nH]c3ccc(Br)cc23)cc1 | 10.9 | -1.7 | -1.7 | 52.6* | -21.7 | -4.7 | x
O=C1/C(=C/c2ccccc2F)SC(=S)N1CCC(=O)N1CCCCC1CCO (stereo unspecified) | 1.3 | -3.7 | 0.5 | 61.2* | -3.3 | 24.8 | x
Cc1nc(Nc2cccc(C(F)(F)F)c2)nc2c1C(=O)CC(C)C2 (stereo unspecified) | 1.6 | 5.5 | 4.7 | 53.5* | -16.1 | 12.2 | x
O=c1cc(N2CCCCC2)c(-c2ccccc2)nn1Cc1c(Cl)cccc1Cl | 34.8 | -2.1 | 0.5 | 56.3* | 0.5 | 31.8 | x
O=C(Nc1cccc(C(F)(F)F)c1)c1cccnc1 | -2.9 | -0.8 | 2.3 | -30.4 | -7.7 | x | x
N#Cc1nc(-c2ccc(OCc3ccc(Cl)cc3)cc2)oc1N1CCOCC1 | -15.1 | 1.1 | 2.1 | 55.3* | 4.8 | 22.2 | x
O=C(O)CCCN=CC1=C(O)CNC1=O | 7.2 | 0.2 | -1.8 | -18.6 | -0.7 | x | x
Cc1ccc(CCNS(=O)(=O)c2cc(Br)cnc2N)cc1 | -7.0 | -1.0 | -2.3 | 21.4 | 5.3 | x | x
SMILES | Apaf-1 inh | XBP1 UPR activ | UPR CHOP act | Mdm2 MdmX PPI | UBC13 inh | Mdm2 MdmX conf | Full FLuc ctr
Cc1cccc(Oc2ccccc2NC(=O)CSCC(=O)Nc2cc(C)on2)c1 | 14.5 | -3.2 | 1.4 | 66.7* | 2.6 | 57.9* | 108.5*
CCOc1cc(S(=O)(=O)N2CC=C(c3ccc(F)cc3)CC2)c(OCC)cc1-n1cnnn1 | 12.7 | -0.6 | -0.7 | 53.0* | -1.5 | 52.7* | 81.9*
COc1ccc(-n2nc(C(=O)NCC(=O)NCc3ccccc3OC)c3ccccc3c2=O)c(OC)c1 | 9.0 | -1.0 | -0.8 | -36.0 | -16.4 | x | x
COc1ccccc1-c1nnc(NC(=O)c2ccc3c(c2)OCO3)s1 | -5.0 | 3.4 | 2.7 | 90.3* | 9.9 | 65.7* | 84.8*
CC(=O)Nc1ccc(Nc2c([N+](=O)[O-])c(=O)n(-c3ccccc3)c3ccccc23)cc1 | -8.3 | 2.8 | 1.2 | 60.9* | -14.4 | 12.7 | x
CCOc1ccc(Cl)cc1/C=N/O | -10.5 | -2.2 | -2.1 | 15.6 | 12.3 | x | x
N#C/C(=C\c1ccc(Cl)c([N+](=O)[O-])c1)c1ccccn1 | 7.7 | 5.1 | 1.3 | 87.0* | -8.5 | 26.8 | x
COc1ccccc1CNC(=O)CN1C(=O)NC(C)(c2ccc(C(C)(C)C)cc2)C1=O (stereo unspecified) | 24.5 | -9.0 | -1.2 | 24.7 | 3.6 | x | x
FC(F)(F)c1nnc2c(Sc3ccccn3)nc3ccccc3n12 | 7.5 | 9.2 | 5.3 | 49.2 | -22.5 | x | x
COc1ccc(Cl)cc1C(=O)NNC(=O)CN1C(=O)C2CC=CCC2C1=O (stereo unspecified) | -6.0 | -3.8 | 1.7 | -18.0 | 2.5 | x | x
COc1ccc(OC)c(N=c2oc3c(OC)cccc3cc2C(=O)NCc2ccco2)c1 | 9.6 | 0.9 | 3.4 | 43.1 | -39.7 | x | x
COc1cccc(/C=N/NC(=O)CNC(=O)C(c2ccccc2)c2ccccc2)c1O | 15.1 | -0.4 | 2.7 | 57.2* | 9.3 | 67.6* | 28.6
CC(=O)c1ccc(Nc2nc3ccccc3nc2NS(=O)(=O)c2cccs2)cc1 | 2.6 | -1.9 | 3.0 | 59.7* | 2.3 | 27.9 | x
Cc1ccc2c(c1)[C@H]1[C@H](CO2)[C@H](c2ccccc2)[C@]2(C)C(=O)Nc3cc(F)ccc3C(=O)N12 | 13.6 | 1.9 | 0.6 | 57.9* | -8.1 | 30.4 | x
COc1ccccc1/C=C/c1nc2ccc(OC(C)=O)cc2c(=O)o1 | 5.0 | 0.6 | 2.7 | -9.1 | 1.9 | x | x
CCS(=O)(=O)c1ccc(N=Nc2ccc(O)c3ncccc23)c(OC)c1 | 16.8 | 7.5 | 4.5 | 75.4* | -52.8 | 69.2* | 31.8

Assay outcomes (PubChem)
